{"source": "ChEMBL document CHEMBL1123953", "about": "“Studies on prodrugs. 7. Synthesis and antimicrobial activity of 3-formylquinolone derivatives” (J Med Chem, 1988)", "key": {"[1]": {"test_system": "Klebsiella pneumoniae", "test": "In vitro inhibition of growth of Klebsiella pneumoniae (PC-1602)", "assay_type": "functional", "in_short": "(§1)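 Agar dilution using serial 2-fold dilutions in Mueller-Hinton agar, with plate concentrations 0.006 to 100 μg/mL. Inoculum approx. 10^6 cfu/mL. Plates incubated at 37 °C for 18 h. MIC taken as the lowest concentration preventing visible bacterial growth.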"}, "[2]": {"test_system": "Mus musculus", "test": "Serum levels in Mice 1 hr after Oral administration of 50 mg/kg; nd= Not detected", "assay_type": "functional, organism-based", "parameters": "dose 50 mg/kg", "in_short": "(§2)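 Mice dosed orally at 50 mg/kg, suspended in 0.5% sodium (carboxymethyl)cellulose; prodrugs given at a dose equivalent to 50 mg/kg of parent acid. Mice killed by bleeding at 0.5, 1.0, 2.0 and 4.0 h, and serum obtained by centrifugation. Serum analysed by HPLC, eluting with 5% AcOH/MeOH (70/30). Values given with standard deviation.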"}, "[3]": {"test_system": "Bacillus subtilis", "test": "In vitro inhibition of growth of Bacillus subtilis (ATCC 6633)", "assay_type": "functional", "in_short": "as §1"}, "[4]": {"test_system": "Serratia marcescens", "test": "In vitro inhibition of growth of Serratia marcescens (IAM1184)", "assay_type": "functional", "in_short": "as §1"}, "[5]": {"test_system": "Escherichia coli", "test": "In vitro Inhibition of growth of Escherichia coli(KC-14)", "assay_type": "functional", "in_short": "as §1"}, "[6]": {"test_system": "Mus musculus", "test": "Serum levels in Mice 0.5 hr after Oral administration of 50 mg/kg; nd= Not detected", "assay_type": "functional, organism-based", "parameters": "dose 50 mg/kg", "in_short": "as §2"}, "[7]": {"test_system": "Staphylococcus aureus", "test": "Inhibition of growth of Staphylococcus aureus (FDA207PJC-1) after incubation at 37 degree Centigrade", "assay_type": "functional", "in_short": "as §1"}, "[8]": {"test_system": "Proteus vulgaris", "test": "In vitro inhibition of growth of Proteus vulgaris(OX-19)", "assay_type": "functional", "in_short": "as §1"}, "[9]": {"test_system": "Mus musculus", "test": "Serum levels in Mice 4 hr after Oral administration of 50 mg/kg; nd= Not detected", "assay_type": "functional, organism-based", "parameters": "dose 50 mg/kg", "in_short": "as §2"}, "[10]": {"test_system": "Mus musculus", "test": "(§3) Inhibition of growth of Escherichia coli (KC-14) upon oral administration in mice", "assay_type": "functional", "in_short": "(§4)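 Groups of 10 male ddY mice (20 ± 2 g) were inoculated intraperitoneally with 0.5 mL of E. coli KC-14 at 10 or 100 times the 50% lethal dose. Compounds, suspended in 0.5% sodium (carboxymethyl)cellulose, were given orally 1 h postinfection. Survival was scored after 1 week. ED50 is reported with 95% confidence limits.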"}, "[11]": {"test_system": "Pseudomonas aeruginosa", "test": "In vitro inhibition of growth of Pseudomonas aeruginosa(E-2)", "assay_type": "functional", "in_short": "as §1"}, "[12]": {"test_system": "Mus musculus", "test": "Serum levels in Mice 2 hr after Oral administration of 50 mg/kg; nd= Not detected", "assay_type": "functional, organism-based", "parameters": "dose 50 mg/kg", "in_short": "as §2"}, "[13]": {"test_system": "Escherichia coli", "test": "as §3", "assay_type": "functional", "in_short": "as §4"}, "[14]": {"test": "Area under the curve in concentration/ time", "assay_type": "ADME", "in_short": "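Mice dosed orally at 50 mg/kg (formyl prodrug at a dose equivalent to 50 mg/kg of parent acid), suspended in 0.5% sodium (carboxymethyl)cellulose. Mice killed by bleeding at 0.5, 1.0, 2.0 and 4.0 h. Blood centrifuged and serum drug levels measured by HPLC. AUC from the serum concentration–time curve, in μg/mL per hour.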"}, "[15]": {"test_system": "Escherichia coli", "test": "(§5) Inhibition of growth of Escherichia coli (KC-14) upon oral administration in mice(95%CL)", "assay_type": "functional", "in_short": "(§6)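 Male ddY mice (20 ± 2 g, groups of 10) infected intraperitoneally with 0.5 mL of E. coli KC-14 dilution at 10 or 100 times the 50% lethal dose. Compounds suspended in 0.5% sodium (carboxymethyl)cellulose and given orally 1 h postinfection. Survival scored after 1 week. ED50 derived with 95% confidence limits.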"}, "[16]": {"test_system": "Mus musculus", "test": "as §5", "assay_type": "functional", "in_short": "as §6"}, "[17]": {"details": "Klebsiella pneumoniae, read-out: MIC"}, "[18]": {"details": "Staphylococcus aureus, read-out: MIC"}, "[19]": {"details": "Proteus vulgaris, read-out: MIC"}}, "note": "Where “and” joins values, the source holds several entries; their conditions need not be identical. Equal values may be shown once."}
{"smiles": "CCn1cc(C=O)c(=O)c2cc(F)c(N3CCNCC3)cc21", "values": [{"measurement": "MIC", "setting": "[1]; [17]", "result": 3.12, "unit": "µg/mL"}, {"measurement": "Serum level", "setting": "[2]", "result": "Not detected"}, {"measurement": "MIC", "setting": "[3]", "result": 12.5, "unit": "µg/mL"}, {"measurement": "MIC", "setting": "[4]", "result": "< 100", "unit": "µg/mL"}, {"measurement": "MIC", "setting": "[5]", "result": 12.5, "unit": "µg/mL"}, {"measurement": "Serum level", "setting": "[6]", "result": "Not detected"}, {"measurement": "MIC", "setting": "[7]; [18]", "result": "< 100", "unit": "µg/mL"}, {"measurement": "MIC", "setting": "[8]; [19]", "result": 6.25, "unit": "µg/mL"}, {"measurement": "Serum level", "setting": "[9]", "result": "Not detected"}, {"measurement": "ED50", "setting": "[10]", "result": 2.53, "unit": "mg/kg"}, {"measurement": "MIC", "setting": "[11]", "result": "< 100", "unit": "µg/mL"}, {"measurement": "Serum level", "setting": "[12]", "result": "Not detected"}]}
{"smiles": "O=Cc1cn(C2CC2)c2cc(N3CCNCC3)c(F)cc2c1=O", "values": [{"measurement": "MIC", "setting": "[1]; [17]", "result": 12.5, "unit": "µg/mL"}, {"measurement": "MIC", "setting": "[3]", "result": 6.25, "unit": "µg/mL"}, {"measurement": "MIC", "setting": "[4]", "result": 12.5, "unit": "µg/mL"}, {"measurement": "MIC", "setting": "[5]", "result": 3.13, "unit": "µg/mL"}, {"measurement": "MIC", "setting": "[7]; [18]", "result": 25, "unit": "µg/mL"}, {"measurement": "MIC", "setting": "[8]; [19]", "result": 3.13, "unit": "µg/mL"}, {"measurement": "ED50", "setting": "[10]", "result": 0.49, "unit": "mg/kg"}, {"measurement": "MIC", "setting": "[11]", "result": 50, "unit": "µg/mL"}]}
{"smiles": "CCn1cc(C(=O)O)c(=O)c2cc(F)c(N3CCN(C)CC3)cc21", "note": "[PEFLOXACIN]", "values": [{"measurement": "MIC", "setting": "[1]", "result": 0.05, "unit": "µg/mL"}, {"measurement": "MIC", "setting": "[1]; [17]", "result": 0.05, "unit": "µg/mL"}, {"measurement": "MIC", "setting": "[7]", "result": 0.39, "unit": "µg/mL"}, {"measurement": "MIC", "setting": "[7]; [18]", "result": 0.39, "unit": "µg/mL"}, {"measurement": "MIC", "setting": "[8]", "result": 0.05, "unit": "µg/mL"}, {"measurement": "MIC", "setting": "[8]; [19]", "result": 0.05, "unit": "µg/mL"}, {"measurement": "ED50", "setting": "[13]", "result": 1.67, "unit": "mg/kg"}, {"measurement": "ED50", "setting": "[13]; Escherichia coli, po", "result": 1.67, "unit": "mg/kg"}]}
{"smiles": "CCn1cc(C(=O)O)c(=O)c2cc(F)c(N3CCNCC3)cc21", "note": "[NORFLOXACIN]", "values": [{"measurement": "MIC", "setting": "[1]; [17]", "result": 0.05, "unit": "µg/mL"}, {"measurement": "MIC", "setting": "[3]", "result": 0.2, "unit": "µg/mL"}, {"measurement": "MIC", "setting": "[4]", "result": 0.2, "unit": "µg/mL"}, {"measurement": "MIC", "setting": "[5]", "result": 0.1, "unit": "µg/mL"}, {"measurement": "MIC", "setting": "[7]; [18]", "result": 0.2, "unit": "µg/mL"}, {"measurement": "MIC", "setting": "[8]; [19]", "result": 0.05, "unit": "µg/mL"}, {"measurement": "AUC", "setting": "[14]", "result": "0.98 µg/mL/h and 1.77 µg/mL/h"}, {"measurement": "MIC", "setting": "[11]", "result": 0.78, "unit": "µg/mL"}, {"measurement": "ED50", "setting": "[15]", "result": 7.68, "unit": "mg/kg"}]}
{"smiles": "CCn1cc(C=O)c(=O)c2cc(F)c(N3CCN(C)CC3)cc21", "values": [{"measurement": "MIC", "setting": "[1]; [17]", "result": 1.56, "unit": "µg/mL"}, {"measurement": "MIC", "setting": "[3]", "result": 3.13, "unit": "µg/mL"}, {"measurement": "MIC", "setting": "[4]", "result": 12.5, "unit": "µg/mL"}, {"measurement": "MIC", "setting": "[5]", "result": 6.25, "unit": "µg/mL"}, {"measurement": "MIC", "setting": "[7]; [18]", "result": 12.5, "unit": "µg/mL"}, {"measurement": "MIC", "setting": "[8]", "result": 1.56, "unit": "µg/mL"}, {"measurement": "MIC", "setting": "[11]", "result": "< 25", "unit": "µg/mL"}, {"measurement": "ED50", "setting": "[16]", "result": 0.84, "unit": "mg/kg"}]}
